SENP1 inh – human SENP1 catalytic domain inhibitors, primary screen, biochemical, FRET, uHTS; hit rate 0.21% among 360,000; recombinant SENP1 catalytic domain, CyPet-SUMO1-YPet FRET cleavage; inhibition, % at 10 µM;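 active = inhibition at least 30% at 10 µM, raw YFP signal under a set limit, fluorescence ratio 0.5 to 1.5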
Target sequence (Q9P0U3 419-644 limits assumed): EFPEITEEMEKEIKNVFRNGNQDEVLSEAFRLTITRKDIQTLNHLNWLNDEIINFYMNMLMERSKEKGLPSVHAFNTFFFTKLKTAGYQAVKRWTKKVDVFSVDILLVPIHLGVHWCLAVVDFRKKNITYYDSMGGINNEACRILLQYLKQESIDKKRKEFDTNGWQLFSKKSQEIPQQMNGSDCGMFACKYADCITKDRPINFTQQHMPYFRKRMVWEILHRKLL
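material = recombinant human SENP1 catalytic domain, His6-tagged | quantity = 20 pM enzyme | reagent = 25 nM SUMO1 FRET substrate | compound dosing = 10 µM single point, 0.5% DMSO | timing = 50 min enzyme reaction, room temperature, light-protected | detection = FRET, CFP and YFP emission | control set = no-enzyme low, enzyme-DMSO high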
MPTP block – mitochondrial permeability transition pore inhibitors, primary screen, biochemical, isolated mouse mitochondria, absorbance; hit rate 1.4% among 360,000; AID 602449, 2012; inhibition, % at 10 µM; Ca2+ swelling absorbance, 30 min;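 active = inhibition of 50% or more, scaled per plate between neutral and stimulator controls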
EBI2 block – EBI2 receptor antagonists, beta-arrestin recruitment, primary screen, cell-based, luminescence, 7a,25-OHC stimulation, uHTS | G-protein coupled receptor 183 (Homo sapiens), P32249 | 7a,25-OHC stimulated | inhibition, % at 5 µM | hit rate 0.81% among 360,000 | AID 651636, 2012; in the data active = inhibition above about 38%;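 note: enzyme fragment complementation signal reports receptor beta-arrestin coupling in cells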
Target sequence (P32249 whole entry, looked up, the tested form may be a part): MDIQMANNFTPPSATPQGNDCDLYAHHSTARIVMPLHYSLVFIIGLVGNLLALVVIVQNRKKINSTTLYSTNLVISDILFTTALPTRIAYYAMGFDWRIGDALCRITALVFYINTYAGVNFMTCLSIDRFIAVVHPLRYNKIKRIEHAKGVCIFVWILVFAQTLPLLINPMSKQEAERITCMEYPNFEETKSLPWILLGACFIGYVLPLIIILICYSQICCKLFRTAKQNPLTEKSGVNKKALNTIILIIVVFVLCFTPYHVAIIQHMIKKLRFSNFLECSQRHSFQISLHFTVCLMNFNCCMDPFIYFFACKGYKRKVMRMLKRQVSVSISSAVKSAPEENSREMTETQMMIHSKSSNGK
NR3A LBD binder – binders of NR3A ligand-binding domain, primary screen, biophysical, differential scanning fluorimetry, uHTS | Glutamate receptor ionotropic, NMDA 3A (GRIN3A) ligand-binding domain | NR3A LBD differential scanning fluorimetry, Tm shift; 0% = protein alone, 100% = glycine-bound protein | Tm shift relative to glycine control, % at 25 µM | hit rate 2.5% among 340,000;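 active = melting temperature shift of at least 10% of the positive control shift, at one fixed dose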
MPTP counter – fluorescence retest of MPTP screen hits in isolated mitochondria, single concentration. shares compounds with MPTP block. membrane potential, Rhodamine 123 fluorescence. inhibition, % at 10 µM. hit rate 78% among 5,000; in the data active = inhibition above about 22%
MPTP abs DR – mitochondrial permeability transition pore inhibitors, dose response, biochemical, absorbance, uHTS hits; IC50, µM; hit rate 58% among 780; AID 651561, 2012; isolated mitochondria swelling; shares compounds with MPTP block; in the data active = IC50 below about 20 µM
MPTP counter DR – fluorescent counter-screen in isolated mitochondria, dose response, counter-screen for MPTP inhibitor project, biochemical, fluorescence, uHTS hits. shares compounds with MPTP block. isolated mitochondria counterscreen, fluorescence read-out. IC50, µM. hit rate 49% among 780. AID 651564, 2012; in the data active = IC50 below about 80 µM
Of the large screens only hits and unclear results are named; the others gave an inactive call (follow-up assays come after a bar, where shown). This is a sample that favours compounds with a hit; in the whole collection about 4.4% have one here.

CS(=O)(=O)N1c2ccccc2[C@@]2(Br)C[C@H]3C(=O)N[C@@H](Cc4ccccc4)C(=O)N3[C@@H]12	none
Cc1ccc(NC(=O)C(C)c2ccc(-c3ccccc3)c(F)c2)cc1 (stereo not drawn)	MPTP block 88.8 | MPTP counter 109.8
CSc1ccc(CN2CCC(n3nccc3NC(=O)CCCc3ccccc3)CC2)cc1	none
Cc1cccc(C)c1N(CC(=O)N/N=C/c1cc(Br)c(C)o1)S(C)(=O)=O	none
Cc1cccc(Cl)c1NC(=O)N1CCN(c2ccnc3cc(Cl)ccc23)CC1	none
O=C(NC(c1ccc(Cl)cc1)c1c(O)ccc2ccccc12)c1ccccc1 (stereo not drawn)	MPTP block 80.3 | MPTP counter 58.8
CSc1ccc(CN2C(=O)C(F)(F)Oc3c(C(C)=O)cccc32)cc1	MPTP block 74 (no result: NR3A LBD binder) | MPTP counter 75
Cc1cc(C)c(S(=O)(=O)N2CCCCC2C(=O)O)c(C)c1 (stereo not drawn)	none
Cc1ccc(NC(=O)COC(=O)[C@@H]2CCCN2C(=O)c2cccs2)cc1S(=O)(=O)N(C)C	none
CCCCCn1c(N)c(-c2nc3ccccc3s2)c2c([N+](=O)[O-])nn(CC)c(=O)c21	MPTP block 96.6 | MPTP counter inactive | MPTP abs DR 11 | MPTP counter DR <2.5
COCC1CCCCN1C(=O)c1cc(COc2ccc3ncccc3c2)on1 (stereo not drawn)	MPTP block 99.9 | MPTP counter 101.4
O=C1NC(=S)S/C1=C\c1ccc2ccccc2c1	none
O=C1NC(=O)C(=Cc2ccc(Cl)cc2Cl)S1	MPTP block 81.0 | MPTP counter 93.6
CC(OC(=O)C1CCCC1)C(=O)Nc1ccc(C(N)=O)cc1 (stereo not drawn)	none
CN(C)Cc1c(C(=O)N/N=C/c2cccc(OCc3ccccc3)c2)nnn1-c1nonc1N	MPTP block 65 | MPTP counter 80
Cc1ccc(NCC(=O)Nc2ccc(Br)cc2)cc1F	MPTP block 60 | MPTP counter 70
COc1ccc(C(O)c2nc(-c3ccoc3)cs2)cc1 (stereo not drawn)	none (no result: NR3A LBD binder)
COc1cc(C(=O)NCC(c2ccco2)N2CCc3ccccc32)cc(OC)c1OC (stereo not drawn)	none
COc1ccc2cc1Oc1ccc(cc1)C[C@H]1c3c(cc4c(c3Oc3cc5c(cc3OC)CCN(C)[C@@H]5C2)OCO4)CCN1C	none
COc1ccc(C(=O)Nn2cnnc2)cc1	none
CC1=NN(c2ccccc2)C(=O)/C1=C\C=C1\N(C)c2ccccc2C1(C)C	none
C1=C(CCNc2ncnc3c2[nH]c2ccccc23)CCCC1	MPTP block 103.6 | MPTP counter 82.9
O=C1Nc2cc(C(=O)NCCN3CCCCCC3)ccc2S/C1=C\c1ccccc1	MPTP block 76 | MPTP counter inactive
CC(C)[C@H](NS(=O)(=O)/C=C/c1ccccc1)C(=O)OCC(=O)NC(N)=O	none
O=C(Nc1cccc2c1[nH]c1ccccc12)C(F)(F)F	MPTP block 99 | MPTP counter 87
O=C(Cc1c[nH]c2ccccc12)NCc1ccc(Cl)cc1	none
COc1cccc(-c2cc(C(=O)N3CCN(C(=O)c4ccco4)CC3)[nH]n2)c1	none
COc1ccc(NC(=S)NC(NC(=O)c2cccc3ccccc23)C(Cl)(Cl)Cl)c([N+](=O)[O-])c1 (stereo not drawn)	MPTP block 70, NR3A LBD binder 12 | MPTP counter 55
O=C(CN1C(=O)S/C(=C\c2ccccc2)C1=O)NNC(=O)c1ccccc1O	none
O=C(CSc1ccc(F)cc1)Nc1ccccc1Br	none
CCOC(=O)C(C)On1c(-c2ccc(Cl)cc2)nc2ccc([N+](=O)[O-])cc21 (stereo not drawn)	MPTP block 89 | MPTP counter 108
CCCCCCc1cc2cc(-c3nnc(-c4ccccc4OC)o3)c(=O)oc2cc1O	MPTP block 83.9, NR3A LBD binder 23.8 | MPTP counter inactive
O=C(COc1ccc2c(-c3ccccc3)cc(=O)oc2c1)Nc1cccnc1	MPTP block 85.2 | MPTP counter 86.6
Cc1cc(Cl)c(S(=O)(=O)NC2CCCC2)cc1OCC(=O)NC1CCCCC1	MPTP block 80, EBI2 block 45 | MPTP counter 72
COc1ccc(-c2c(C(F)(F)F)[nH]n3c(=O)cc(-c4ccccc4)nc23)cc1	MPTP block 82 | MPTP counter 42
CCCCn1c(N)c(-c2nc3ccccc3s2)c2c([N+](=O)[O-])nn(C)c(=O)c21	MPTP block 97.4 | MPTP counter inactive | MPTP abs DR 12.1 | MPTP counter DR 6.21
c1ccc(CCNc2ccnc3cc4ccccc4cc23)cc1	MPTP block 101 | MPTP counter 106
S=C(Nc1cccc(Cl)c1)NC1CCCCC1	MPTP block 99 | MPTP counter 108
Brc1ccc2[nH]c3c(NCc4ccccn4)ncnc3c2c1	MPTP block 57.4 | MPTP counter 71.6
COc1ccc2cc1Oc1ccc(cc1)C[C@H]1c3cc(c(OC)cc3CCN1C)Oc1c(OC)c(OC)cc3c1[C@H](C2)N(C)CC3	MPTP block 77 | MPTP counter inactive
OCCNC(=S)NCCc1ccccc1	none
Fc1ccc(-[n+]2nc(Nc3ccccc3)sc2-c2c3ccccc3cc3ccccc23)cc1	MPTP block 91.7 | MPTP counter 110.6
O=C(CNc1cccc(S(=O)(=O)N2CCCC2)c1)Nc1ccc(C(F)(F)F)cc1	MPTP block 51.8 | MPTP counter 85.2
Cc1ccc(NC(=O)CN2C(=O)NC(Cc3ccccc3)C2=O)cc1 (stereo not drawn)	none
CCCCNc1nnc(Cc2ccc(Cl)cc2)c(=O)[nH]1	none
S=C(NNc1cccc(Cl)c1)NC1CCCCC1	none
COc1ccccc1/C=C1\SC(=S)N(CCC(=O)NCCc2ccc(O)cc2)C1=O	none
OC[C@@H]1[C@@H](c2ccccc2)C(c2ccc(F)cc2)=NN1c1ccccc1	none
COc1cccc(/C=C/C(=C2\C(=O)N(c3ccccc3)N=C2C)c2ccc(Br)cc2)c1OC	none
Cc1ccc(OCC(O)Cn2c(=N)n(CCN3CCOCC3)c3ccccc32)cc1 (stereo not drawn)	MPTP block 52 | MPTP counter inactive | MPTP abs DR inactive | MPTP counter DR inactive
CC/C(=N\NC(=O)c1cccnc1)c1ccc2c(c1)OCCO2	none
Cc1ccc2c(c1)nnn2C1CCN(S(=O)(=O)c2ccc(C(=O)N3C(C)CCCC3C)cc2)CC1 (stereo not drawn)	MPTP block 98 | MPTP counter 87
COc1ccc(NC(=O)CN(C)C(=O)Cc2n[nH]c(=O)c3ccccc23)cc1	none

Bioassay records: PubChem BioAssay, Sanford-Burnham Center for Chemical Genomics
